Measured values reported in ChEMBL document CHEMBL1806372, “Cytotoxic ring A-modified steroid analogues derived from Grundmann's ketone” (Eur J Med Chem, 2011).
Activity calls are given as the source filed them. The calls are words filed in the database; no cut-off is given here.

Columns and labels:
Assay type in all cases: functional
A498 = assay: Cytotoxicity against human A498 cells after 48 hrs by sulforhodamine B assay; details: A498, 48 h, read-out: LC50 (the source's name)
Procedure, shortened: (§1)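 NCI 60 human tumour cell line panel run to the NCI protocol. GI50, TGI and LC50 come from log concentration vs % growth inhibition curves for each cell line. Lines insensitive at the top concentration are reported with ">".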

ACHN = assay: Cytotoxicity against human ACHN cells after 48 hrs by sulforhodamine B assay; details: read-out: LC50 (the source's name); procedure, shortened: as §1
SK-MEL-28 [1] = assay: Growth inhibition of human SK-MEL-28 cells after 48 hrs by sulforhodamine B assay; details: SK-MEL-28, 48 h
Procedure, shortened: (§2)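 GI50, TGI and LC50 were derived from log concentration versus % growth inhibition curves for each cell line. GI50 is the concentration giving a 50% decrease in net cell growth. Insensitive lines are reported as greater than the highest concentration.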

MCF7 = assay: Cytotoxicity against human MCF7 cells after 48 hrs by sulforhodamine B assay; details: MCF7, 48 h, read-out: LC50 (the source's name); procedure, shortened: as §1
SK-MEL-5 = assay: Cytotoxicity against human SK-MEL-5 cells after 48 hrs by sulforhodamine B assay; details: SK-MEL-5, 48 h, read-out: LC50 (the source's name); procedure, shortened: as §1
HOP-92 = assay: Cytotoxicity against human HOP92 cells after 48 hrs by sulforhodamine B assay; details: HOP-92, 48 h, read-out: LC50 (the source's name); procedure, shortened: as §1
786-0 = assay: Cytotoxicity against human 786-0 cells after 48 hrs by sulforhodamine B assay; details: 786-0, 48 h, read-out: LC50 (the source's name); procedure, shortened: as §1
SK-OV-3 = assay: Growth inhibition of human SKOV3 cells after 48 hrs by sulforhodamine B assay; details: SK-OV-3, 48 h
Procedure, shortened: (§3)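 NCI 60-cell panel five-dose assay. GI50, TGI and LC50 are derived from log concentration versus % growth inhibition curves. Cell lines insensitive at the top concentration are given a ">" prefix.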

MDA-MB-468 = assay: Cytotoxicity against human MDA-MB-468 cells after 48 hrs by sulforhodamine B assay; details: MDA-MB-468, 48 h, read-out: LC50 (the source's name); procedure, shortened: as §1
CCRF-CEM = assay: Cytotoxicity against human CCRF-CEM cells after 48 hrs by sulforhodamine B assay; details: read-out: LC50 (the source's name); procedure, shortened: as §1
EKVX = assay: Growth inhibition of human EKVX cells after 48 hrs by sulforhodamine B assay
Procedure, shortened: (§4)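 From log concentration versus % growth curves, GI50 (50% decrease in net growth), TGI (total growth inhibition) and LC50 (net 50% loss of initial cells) are derived for each line.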

RXF 393 = assay: Cytotoxicity against human RXF393 cells after 48 hrs by sulforhodamine B assay; details: RXF 393, 48 h, read-out: LC50 (the source's name); procedure, shortened: as §1
SK-MEL-28 [2] = assay: Cytotoxicity against human SK-MEL-28 cells after 48 hrs by sulforhodamine B assay; details: SK-MEL-28, 48 h, read-out: LC50 (the source's name); procedure, shortened: as §1
UO-31 = assay: Cytotoxicity against human UO31 cells after 48 hrs by sulforhodamine B assay; details: UO-31, 48 h, read-out: LC50 (the source's name)
SR = assay: Cytotoxicity against human SR cells after 48 hrs by sulforhodamine B assay; details: read-out: LC50 (the source's name)
NCI-H522 = assay: Cytotoxicity against human NCI-H522 cells after 48 hrs by sulforhodamine B assay; details: NCI-H522, 48 h, read-out: LC50 (the source's name); procedure, shortened: as §1
PC-3 = assay: Growth inhibition of human PC3 cells after 48 hrs by sulforhodamine B assay; details: PC-3, 48 h; procedure, shortened: as §2
HCT-15 = assay: Growth inhibition of human HCT15 cells after 48 hrs by sulforhodamine B assay; details: HCT-15, 48 h; procedure, shortened: as §4
U-251 [3] = assay: Growth inhibition of human U251 cells after 48 hrs by sulforhodamine B assay; details: U-251, 48 h; procedure, shortened: as §3
CAKI-1 = assay: Cytotoxicity against human Caki1 cells after 48 hrs by sulforhodamine B assay; details: CAKI-1, 48 h, read-out: LC50 (the source's name); procedure, shortened: as §1
U-251 [4] = assay: Cytotoxicity against human U251 cells after 48 hrs by sulforhodamine B assay; details: U-251, 48 h, read-out: LC50 (the source's name)
Burkholderia gladioli = assay: Antibacterial activity against Pseudomonas antimicrobica assessed as zone of inhibition at 5 uL and 32 degC after 36 hrs by disk diffusion method
Procedure, shortened: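 Disc diffusion on AC agar, each strain spread evenly over the medium; test compounds given as 1% (w/v) DMSO solutions. Plates covered and incubated 36 h at 32 °C, then the diameter of the zone of inhibited growth measured in mm. Tetracycline served as antibacterial reference.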

Compound | GI50 (SK-MEL-28 [1]) [µM] | GI50 (SK-OV-3) [µM] | CC50 (CCRF-CEM) [µM] | GI50 (EKVX) [µM] | TGI (EKVX) [µM] | CC50 (SK-MEL-28 [2]) [µM] | CC50 (UO-31) [µM] | CC50 (SR) [µM] | CC50 (NCI-H522) [µM] | GI50 (PC-3) [µM] | TGI (PC-3) [µM] | GI50 (HCT-15) [µM] | GI50 (U-251 [3]) [µM] | TGI (U-251 [3]) [µM] | further results
CC(C)CCC[C@@H](C)[C@H]1CC[C@H]2C3=CCn4c(=O)ccc(=O)n4[C@@H]3CC[C@]12C | 0.512 | 1.63 | > 100 | 1.03 | 2.75 | 4.14 | 4.19 | > 100 | 1.54 | 0.243 | 1.11 | 0.418 | 0.438 | 1.59 | CC50 (A498): 4.87 µM; CC50 (ACHN): 5.19 µM; TGI (SK-MEL-28 [1]): 1.65 µM; CC50 (MCF7): 4.26 µM; CC50 (SK-MEL-5): 4.52 µM; CC50 (HOP-92): 3.76 µM; CC50 (786-0): 4.43 µM; TGI (SK-OV-3): 2.99 µM; CC50 (MDA-MB-468): 9.42 µM; CC50 (RXF 393): 5.43 µM; TGI (HCT-15): 2.22 µM; CC50 (CAKI-1): 3.47 µM; CC50 (U-251 [4]): 4.18 µM
CC(C)CCC[C@@H](C)[C@H]1CC[C@H]2C3=CC[C@@H]4C(=O)C=CC(=O)[C@@H]4[C@@H]3CC[C@]12C | 0.302 | 0.688 | > 100 | 0.545 | > 100 | > 100 | > 1.75 | > 100 | > 100 | 0.059 | 1.57 | 0.212 | 0.094 | 1.23 | diameter of the inhibition zone (DIZ) (Burkholderia gladioli): inactive
